{"data": "Measured values collected from several papers", "note": "Lines come from different studies, so protocols differ."}
{"Structure (SMILES)": "CC[C@H](C)[C@@H]1NC(=O)[C@@](C)(NC(=O)[C@H](CCCNC(=N)N)NC(=O)[C@H](CC(C)C)NC(=O)[C@@H](NC(=O)[C@H](CCC(N)=O)NC(=O)[C@H](CC(C)C)NC(C)=O)[C@@H](C)O)CCCC=CCCC[C@@](C)(C(=O)N[C@@H](CC(C)C)C(=O)N[C@@H](Cc2ccc3ccccc3c2)C(N)=O)NC(=O)[C@H](CCCNC(=N)N)NC(=O)[C@H](CCC(N)=O)NC1=O", "host": "male BALB/c mouse", "medium": "plasma", "route": "intravenous", "dose": "5 mg/kg", "Cmax": "41 µM"}
{"Structure (SMILES)": "COC(=O)CN(CCCc1ccccc1)CC(=O)N[C@@H](Cc1c[nH]cn1)c1nc(C)no1", "host": "male C57BL/6 mouse", "medium": "plasma", "route": "intraperitoneal", "dose": "30 mg/kg", "Cmax": "1000 ng/mL"}
{"Structure (SMILES)": "Cc1nc(-c2cnc(NC(C)C)n(C)c2=O)ccc1Oc1ccnc(-c2cnn(C)c2)c1", "host": "female mouse", "medium": "plasma", "route": "oral", "dose": "15 mg/kg", "notes": "single dose", "Cmax": "9360 ng/mL"}
{"Structure (SMILES)": "CCOc1ccc(Cc2cc([C@@H]3O[C@H](CO)[C@@H](O)[C@H](O)[C@H]3O)ccc2Cl)cc1", "host": "male C57BL/6 mouse", "medium": "plasma", "route": "intravenous", "dose": "1 mg/kg", "Cmax": "1170 ng/mL"}
{"Structure (SMILES)": "COc1nc(-c2cc(C)c(N[C@@H](C)c3c(F)cc(F)cc3F)nn2)ccc1-n1cnc(C)c1", "host": "male CD-1 mouse", "medium": "plasma", "route": "intravenous", "dose": "1 mg/kg", "notes": "single dose", "Cmax": "858 ng/mL"}
{"Structure (SMILES)": "CC(C)(C)c1ccc(O)c(CN(Cc2cc(C(C)(C)C)ccc2O)C2CCC(NC(N)=O)CC2)c1 (centres unmarked)", "host": "male C57BL/6 mouse", "medium": "plasma", "route": "oral", "dose": "10 mg/kg", "notes": "single dose", "Cmax": "1020 ng/mL"}
{"Structure (SMILES)": "Cc1ccc(NC(=O)c2ccc(CN3CCN(C)CC3)cc2)cc1Nc1nccc(-c2cncc(-c3oncc3C)c2)n1", "host": "male C57BL/6 mouse", "medium": "brain", "route": "oral", "dose": "100 mg/kg/day", "Cmax": "98.1 ng/mL"}
{"Structure (SMILES)": "NC(=O)c1cccc(-c2c[nH]c3ncnc(N4CCOCC4)c23)c1", "host": "female C57BL/6 mouse", "medium": "plasma", "route": "intraperitoneal", "dose": "10 mg/kg", "Cmax": "11 µM"}
{"Structure (SMILES)": "CSc1cc(Oc2ccnc3[nH]c(=O)cnc23)ccc1NC(=O)Nc1cc(C(C)(C)C)nn1-c1ccccc1", "host": "BALB/c mouse", "medium": "plasma", "route": "intravenous", "dose": "2 mg/kg", "Cmax": "29.8 µM"}
{"Structure (SMILES)": "COc1ccc2nccc(N3CCc4c(cc(Cn5ccnc5)cc4-c4cn(C)nc4C(F)(F)F)C3=O)c2c1", "host": "male CD-1 mouse", "medium": "plasma", "route": "oral", "dose": "50 mg/kg", "Cmax": "8940 ng/mL"}
{"Structure (SMILES)": "Cc1c(C(=O)NN2CCCCC2)nc(-c2ccc(Cl)cc2Cl)n1-c1ccc(OS(=O)(=O)CCC(F)(F)F)cc1", "host": "mouse", "medium": "plasma", "route": "oral", "dose": "20 µmol/kg", "notes": "single dose", "Cmax": "1.2 µM"}
{"Structure (SMILES)": "CN1CCN(C(=O)c2cc3c(Nc4ccc(OC(F)(F)F)cc4)ncnc3s2)CC1", "host": "male BALB/c mouse", "medium": "plasma", "route": "oral", "dose": "20 mg/kg", "Cmax": "1090 ng/mL"}
{"Structure (SMILES)": "COc1nc(-c2cc(C)c(N[C@@H](C)c3ccc(F)cc3)nn2)ccc1-n1cnc(C)c1", "host": "male CD-1 mouse", "medium": "plasma", "route": "intravenous", "dose": "1 mg/kg", "notes": "single dose", "Cmax": "768 ng/mL"}
{"Structure (SMILES)": "CCc1cc(C(=O)NC)c2nccc(N3CCc4c(cc(Cn5ccnc5)cc4-c4cn(C)nc4C(F)(F)F)C3=O)c2c1", "host": "male CD-1 mouse", "medium": "plasma", "route": "oral", "dose": "150 mg/kg", "Cmax": "131000 ng/mL"}
{"Structure (SMILES)": "O=S(=O)(c1ccc(-c2ccc3nccc(Nc4ccncn4)c3c2)cc1)N1CCOCC1", "host": "female BALB/c mouse", "medium": "plasma", "route": "intraperitoneal", "dose": "10 mg/kg", "Cmax": "4460 ng/mL"}
{"Structure (SMILES)": "C=CC(=O)N1CC2CC(n3nc(-c4ccc(C(=O)Nc5ccccn5)cc4)c4c(N)ncnc43)CC2C1 (centres unmarked)", "host": "SCID mouse", "medium": "plasma", "route": "oral", "dose": "5 mg/kg", "Cmax": "429 ng/mL"}
{"Structure (SMILES)": "NC(=O)c1cc(Oc2ccc(NC(=O)Nc3ccc(Cl)c(C(F)(F)F)c3)c(F)c2)cc[n+]1[O-]", "host": "mouse", "medium": "plasma", "route": "oral", "dose": "10 mg/kg", "notes": "single dose", "Cmax": "22.9 ng/mL"}
{"Structure (SMILES)": "CC(=O)O[C@H]1C(=O)[C@@]2(C)[C@H]([C@H](OC(=O)c3ccccc3)[C@]3(O)C[C@H](OC(=O)[C@H](O)[C@@H](NC(=O)c4ccccc4)c4ccccc4)C(C)=C1C3(C)C)[C@]1(OC(C)=O)CO[C@@H]1C[C@@H]2O", "host": "SCID mouse", "medium": "tumour", "route": "intraperitoneal", "dose": "10 mg/kg", "notes": "single dose, tumour-bearing", "Cmax": "3700 ng/g"}
{"Structure (SMILES)": "O=C(NO)c1ccc(CN(c2cnccn2)c2cnccn2)cc1", "host": "male C57BL/6 mouse", "medium": "plasma", "route": "oral", "dose": "200 mg/kg", "notes": "multiple doses, once daily, tumour-bearing", "Cmax": "300 ng/mL"}
{"Structure (SMILES)": "CNC(=O)c1ccccc1Nc1cc(Nc2ccc(N3CCOCC3)cc2OC)ncc1C(F)(F)F", "host": "BALB/c mouse", "medium": "plasma", "route": "oral", "dose": "150 mg/kg", "Cmax": "~14 µM"}
{"Structure (SMILES)": "CS(=O)(=O)CCNCc1ccc(-c2ccc3ncnc(Nc4ccc(OCc5cccc(F)c5)c(Cl)c4)c3c2)o1", "host": "nude mouse", "medium": "plasma", "route": "oral", "dose": "200 mg/kg", "notes": "single dose", "Cmax": "16600 ng/mL"}
{"Structure (SMILES)": "COc1ccc([C@@]23Oc4cc(OC)cc(OC)c4[C@]2(O)[C@H](O)[C@H](C(=O)N(C)C)[C@H]3c2ccccc2)cc1", "host": "mouse", "medium": "plasma", "route": "oral", "dose": "5 mg/kg", "Cmax": "~0.8 µM"}
{"Structure (SMILES)": "Nc1nc(-c2ccccc2)nc2[nH]nc(Nc3ccc(C(F)(F)F)cc3)c12", "host": "mouse", "medium": "plasma", "route": "oral", "dose": "100 mg/kg", "Cmax": "1250 ng/mL"}
{"Structure (SMILES)": "CN1CCC[C@H](CN2c3ccccc3Sc3ccccc32)C1.Cl", "host": "mouse", "medium": "plasma", "route": "oral", "dose": "64 mg/kg", "notes": "single dose", "Cmax": "1180 ng/mL"}
{"Structure (SMILES)": "NC[C@@H]1O[C@H](O[C@H]2[C@@H](O)[C@H](O[C@@H]3[C@@H](O)[C@H](N)C[C@H](N)[C@H]3O[C@H]3O[C@H](CO)[C@@H](O)[C@H](O)[C@H]3N)O[C@@H]2CO)[C@H](N)[C@@H](O)[C@@H]1O", "host": "male BALB/c mouse", "medium": "plasma", "route": "oral", "dose": "500 mg/kg", "Cmax": "690 ng/mL"}
{"Structure (SMILES)": "COc1ccc(C(O)COc2ccc(-c3csc(-c4ccc(OCC(O)c5ccc(OC)c(OC)c5)cc4)n3)cc2)cc1OC (centres unmarked)", "host": "C57BL/6 mouse", "medium": "plasma", "route": "oral", "dose": "10 mg/kg", "Cmax": "1760 ng/mL"}
{"Structure (SMILES)": "FC(F)(F)Oc1ccc(Nc2cc(-c3cn[nH]c3)ncn2)cc1", "host": "male BALB/c mouse", "medium": "plasma", "route": "oral", "dose": "20 mg/kg", "Cmax": "3400 ng/mL"}
{"Structure (SMILES)": "CCc1ccc(Cc2cc([C@@H]3O[C@H](CO)[C@@H](O)[C@H](O)[C@H]3O)cc3c2CCC3)cc1", "host": "male C57BL/6 mouse", "medium": "plasma", "route": "oral", "dose": "3 mg/kg", "Cmax": "1830 ng/mL"}
{"Structure (SMILES)": "CN1CCN(C(=O)CN[C@@H]2C[C@H]2c2ccc(OCc3ccccc3)cc2)CC1", "host": "mouse", "medium": "plasma", "route": "intraperitoneal", "dose": "10 mg/kg", "Cmax": "542 ng/mL"}
{"Structure (SMILES)": "CNCCN(C)c1cc(C#N)cc(CCc2cc(C)cc(N)n2)c1", "host": "male BALB/c mouse", "medium": "plasma", "route": "oral", "dose": "10 mg/kg", "Cmax": "50.8 ng/mL"}
{"Structure (SMILES)": "CC(C)(O)c1cn(-c2ccc(-c3cc(F)c(CO)c(S(C)(=O)=O)c3)cc2F)c(C(C)(C)c2c(Cl)cccc2Cl)n1", "host": "male C57BL/6 mouse", "medium": "serum", "route": "oral", "dose": "10 mg/kg", "Cmax": "0.71 µM"}
{"Structure (SMILES)": "Cc1ccc2cncc(N3CCc4c(cc(Cn5ccnc5)cc4-c4cn(C)nc4C(F)(F)F)C3=O)c2c1", "host": "male CD-1 mouse", "medium": "plasma", "route": "oral", "dose": "10 mg/kg", "Cmax": "2680 ng/mL"}
{"Structure (SMILES)": "CC(C)Oc1c(NC(=O)c2ccc(NC(=O)[C@H](CC(N)=O)NC(=O)c3ccc(NC(=O)c4ccc(C#N)cc4)cc3)cc2)ccc(C(=O)Nc2ccc(C(=O)O)cc2)c1O", "host": "male CD-1 mouse", "medium": "plasma", "route": "subcutaneous", "dose": "5 mg/kg", "notes": "single dose", "Cmax": "129 ng/mL"}
{"Structure (SMILES)": "Cc1cc(Nc2ccc(S(F)(F)(F)(F)F)cc2)n2ncnc2n1", "host": "male Swiss mouse", "medium": "plasma", "route": "oral", "dose": "100 mg/kg", "notes": "single dose", "Cmax": "59 µM"}
{"Structure (SMILES)": "Cc1c2c(n(-c3ccc(Cl)cc3Cl)c1-c1ccc(OS(=O)(=O)CCC(F)(F)F)cc1)CCN(N1CCCCC1)C2=O", "host": "mouse", "medium": "plasma", "route": "oral", "dose": "6 µmol/kg", "notes": "single dose", "Cmax": "0.48 µM"}
